Experimental data published in ChEMBL document CHEMBL1134551, “The effect of 1,3-diaryl-[1H]-pyrazole-4-acetamides on glucose utilization in ob/ob mice” (2001).

Key:
Mus musculus [1] = assay: Percentage efficacy to normalize the blood glucose levels to that of normal mouse in ob/ob mouse after 3 days and 8 hours of 300 mg/kg dose administration; Nonsignificant; format: functional, organism-based; parameters: dose 300 mg/kg
Method in brief: (§1)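 Adult male C57BL ob/ob mice, n = 6/group, matched on day-0 blood glucose; non-diabetic animals (<150 mg/dL basal) excluded. Oral dosing each morning days 1-3 in 0.5% CMC with 0.2% Tween-80. Tail-nick blood glucose by YSI analyzer. % efficacy = {1 − ([glc]cpd − 100)/([glc]veh − 100)} × 100. Significance by t-test vs vehicle, p < 0.05.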

Mus musculus [2] = assay: Percentage efficacy to normalize the blood glucose levels to that of normal mouse in ob/ob mouse after 3 days and 4 hours of 300 mg/kg dose administration; Nonsignificant; format: functional, organism-based; parameters: dose 300 mg/kg; method in brief: as §1
Mus musculus [3] = assay: Percentage efficacy to normalize the blood glucose levels to that of normal mouse in ob/ob mouse after 3 days and 4 hours of 100 mg/kg dose administration; Nonsignificant; format: functional, organism-based; parameters: dose 100 mg/kg; method in brief: as §1
Mus musculus [4] = assay: Percentage efficacy to normalize the blood glucose levels to that of normal mouse in ob/ob mouse after 3 days and 8 hours of 100 mg/kg dose administration.; format: functional; method in brief: as §1
Mus musculus [5] = assay: Percentage efficacy to normalize the blood glucose levels to that of normal mouse in ob/ob mouse after 3 days and 8 hours of 300 mg/kg dose administration.; format: functional; method in brief: as §1
Mus musculus [6] = assay: Percentage efficacy to normalize the blood glucose levels to that of normal mouse in ob/ob mouse after 3 days and 4 hours of 300 mg/kg dose administration.; format: functional; method in brief: as §1
Mus musculus [7] = assay: Percentage efficacy to normalize the blood glucose levels to that of normal mouse in ob/ob mouse after 3 days and 8 hours of 100 mg/kg dose administration; Nonsignificant; format: functional, organism-based; parameters: dose 100 mg/kg; method in brief: as §1
Mus musculus [8] = assay: Percentage efficacy to normalize the blood glucose levels to that of normal mouse in ob/ob mouse after 3 days and 4 hours of 100 mg/kg dose administration.; format: functional; method in brief: as §1

## O=C(Cc1cn(-c2cccc(C(F)(F)F)c2)nc1-c1ccc(Cl)c(Cl)c1)Nc1ccccc1
Mus musculus [1]
  Efficacy: Not significant
Mus musculus [2]
  Efficacy: Not significant

## CN(C)C(=O)Cc1cn(-c2cccc(C(F)(F)F)c2)nc1-c1ccc(-c2ccc(F)cc2)cc1
Mus musculus [3]
  Efficacy: Not significant
Mus musculus [4]
  Efficacy: 81%

## CONC(=O)Cc1cn(-c2cccc(C(F)(F)F)c2)nc1-c1ccc(Cl)c(Cl)c1
Mus musculus [5]
  Efficacy: 35%
Mus musculus [6]
  Efficacy: 48%

## CN(C)C(=O)Cc1cn(-c2cccc(C(F)(F)F)c2)nc1-c1ccccc1
Mus musculus [5]
  Efficacy: 36%
Mus musculus [6]
  Efficacy: 71%

## CN(C)C(=O)Cc1cn(-c2cccc(C(F)(F)F)c2)nc1-c1ccccc1-c1ccccc1
Mus musculus [7]
  Efficacy: Not significant
Mus musculus [3]
  Efficacy: Not significant

## O=C(Cc1cn(-c2cccc(C(F)(F)F)c2)nc1-c1ccc(Cl)c(Cl)c1)N1CCCC1
Mus musculus [5]
  Efficacy: 76%
Mus musculus [6]
  Efficacy: 72%

## CC(=O)OC1c2ccccc2-c2ccc(-c3nn(-c4cccc(C(F)(F)F)c4)cc3CC(=O)N(C)C)cc21 (configuration not stated)
Mus musculus [8]
  Efficacy: 95%
Mus musculus [4]
  Efficacy: 108%

## CN(C)C(=O)Cc1cn(-c2cccc(C(F)(F)F)c2)nc1-c1ccc(Cc2ccccc2)cc1
Mus musculus [7]
  Efficacy: Not significant
Mus musculus [3]
  Efficacy: Not significant

## CN(C)C(=O)Cc1cn(-c2cccc(C(F)(F)F)c2)nc1-c1cccc2ccccc12
Mus musculus [7]
  Efficacy: Not significant
Mus musculus [3]
  Efficacy: Not significant

## CN(C)C(=O)Cc1cn(-c2cccc(C(F)(F)F)c2)nc1-c1cc2ccccc2c2ccccc12
Mus musculus [7]
  Efficacy: Not significant
Mus musculus [3]
  Efficacy: Not significant

## CN(C)C(=O)Cc1cn(-c2cccc(C(F)(F)F)c2)nc1-c1ccc2c(c1)Cc1ccccc1O2
Mus musculus [8]
  Efficacy: 65%
Mus musculus [4]
  Efficacy: 96%

## CCOC(=O)Cc1cn(-c2cccc(C(F)(F)F)c2)nc1-c1ccc(Cl)c(Cl)c1
Mus musculus [1]
  Efficacy: Not significant
Mus musculus [2]
  Efficacy: Not significant

## CN(C)C(=O)Cc1cn(-c2ccc(C(C)(C)C)cc2)nc1-c1ccc(Cl)c(Cl)c1
Mus musculus [7]
  Efficacy: Not significant
Mus musculus [3]
  Efficacy: Not significant

## COc1ccc(-n2cc(CC(=O)N(C)C)c(-c3ccc(Cl)c(Cl)c3)n2)cc1
Mus musculus [5]
  Efficacy: 35%
Mus musculus [6]
  Efficacy: 39%

## CN(C)C(=O)Cc1cn(-c2cccc(C(F)(F)F)c2)nc1-c1ccc2ccccc2c1
Mus musculus [7]
  Efficacy: Not significant
Mus musculus [3]
  Efficacy: Not significant

## O=C(Cc1cn(-c2cccc(F)c2)nc1-c1ccc(Cl)c(Cl)c1)N1CCCC1
Mus musculus [5]
  Efficacy: 75%
Mus musculus [6]
  Efficacy: 74%

## CCN(CC)C(=O)Cc1cn(-c2cccc(C(F)(F)F)c2)nc1-c1ccc(Cl)c(Cl)c1
Mus musculus [5]
  Efficacy: 50%
Mus musculus [6]
  Efficacy: 45%

## O=C(Cc1cn(-c2cccc(C(F)(F)F)c2)nc1-c1ccc(Cl)c(Cl)c1)N1CCCCC1
Mus musculus [1]
  Efficacy: Not significant
Mus musculus [2]
  Efficacy: Not significant

## CN(C)C(=O)Cc1cn(-c2cccc(C(F)(F)F)c2)nc1-c1ccc2c(c1)C(C)(C)c1ccccc1-2
Mus musculus [8]
  Efficacy: 67%
Mus musculus [4]
  Efficacy: 83%

## CN(C)C(=O)Cc1cn(-c2ccc(C(F)(F)F)cc2)nc1-c1ccc(Cl)c(Cl)c1
Mus musculus [5]
  Efficacy: 37%
Mus musculus [6]
  Efficacy: 45%

## CN(C)C(=O)Cc1cn(-c2cccc(C(F)(F)F)c2)nc1-c1ccc2c(c1)C(C)(O)c1ccccc1-2 (configuration not stated)
Mus musculus [8]
  Efficacy: 73%
Mus musculus [4]
  Efficacy: 64%

## CN(C)C(=O)Cc1cn(-c2cccc(C(F)(F)F)c2)nc1-c1ccc2sc3ccccc3c2c1
Mus musculus [7]
  Efficacy: Not significant
Mus musculus [8]
  Efficacy: 59%

## CN(C)C(=O)Cc1cn(-c2cccc(C(F)(F)F)c2)nc1-c1ccc(Cl)cc1
Mus musculus [5]
  Efficacy: 78%
Mus musculus [2]
  Efficacy: Not significant

## CN(C)C(=O)Cc1cn(-c2cccc([N+](=O)[O-])c2)nc1-c1ccc(Cl)c(Cl)c1
Mus musculus [8]
  Efficacy: -72%
Mus musculus [4]
  Efficacy: -88%

## Cc1cc(C)cc(-n2cc(CC(=O)N(C)C)c(-c3ccc(Cl)c(Cl)c3)n2)c1
Mus musculus [1]
  Efficacy: Not significant
Mus musculus [2]
  Efficacy: Not significant

## O=C(Cc1cn(-c2cccc(C(F)(F)F)c2)nc1-c1ccc(Cl)c(Cl)c1)N1CCN(c2ccccc2)CC1
Mus musculus [3]
  Efficacy: Not significant
Mus musculus [4]
  Efficacy: 42%
